Data from the RNAGym collection of RNA variant scans (doi:10.1126/science.aae0568).
This sample holds only a part of the variants without activity.

B1: tRNA (parent)
chain: GUUCCGUUGGCGUAAUGGUAACGCGUCUCCCUCCUAAGGAGAAGACUGCGGGUUCGAGUCCCGUACGGAACG

Variants of: B1
Assay: yeast fitness relative to wild type (ratio to wild type); higher = fitter; tRNA-Arg(CCU), competitive growth, 37 C, YPD
Method in brief: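 Changes in genotype frequencies gave Darwinian fitness relative to wild type. Frequencies were read by 100-nucleotide paired-end sequencing of gene amplicons before and after pooled Saccharomyces cerevisiae strains, carrying tRNA-Arg(CCU) gene variants at the native locus, were competed in YPD at 37°C for 24 hours in six replicates. A genotype was kept only with ≥ 100 starting reads, and estimates < 0.5 were set to 0.5.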

Question: For GUUCCGUUGGCGUAAUGGUAACGGGUCUCCCUCCUAAGGAGAAGACUGCGGGUUCGAGUCCCGUCCGGAACG [C24G A65C], which yeast fitness is on record?
Answer: 0.648

Question: Which yeast fitness does the source give for GUUCCGUUGGCGUAAUGGUAACGGGUCUCCCUCCUAGGGAGAAGACCGCGGGUUCGAGACCCGUACAGAACG [C24G A37G U47C U59A G67A] here?
Answer: ≤ 0.5

Question: Which yeast fitness does the source give for GUUCCGUUGGCGUAAUGGUAACGAGUCUGCCUCCUAAGGAGAAGACUGCGGGUACGAGUCCCGUACGGAACG [C24A C29G U54A] here?
Answer: 0.568

Question: With GUUCCGUUGGCGUAAUGGUAACGAGUCUCCCUCUUAAGGAGAUGACUGGGGGUUCGAGUCCGGUACGGAACG [C24A C34U A43U C49G C62G] as the variant, how does the yeast fitness read?
Answer: ≤ 0.5

Question: For GUUCCGUUGGCGUAAUGGUAACGGGUCUCCCUCCUAAGGAGGAGACUGCGGGUUCGGGUCCCGUACGGAACG [C24G A42G A57G], which yeast fitness is on record?
Answer: ≤ 0.5

Question: With GUUCCGUUGGCGUAAUGGUAACGGGUCUCCCUCCUAAGGAGAAGCGUGCGGGUUCGAGUGCCGUACGGUACG [C24G A45C C46G C60G A69U] as the variant, how does the yeast fitness read?
Answer: ≤ 0.5

Question: Which yeast fitness does the source give for GUUCCGUUGGCGUAAUGGUAACGAGUCUCCCUCCUAAGGAGAAAACUGCGGGUUCGAGUCCCGUACGGAACG [C24A G44A] here?
Answer: 0.7

Question: With GUUCCGUUGGCGUAAUGGUAACGAGUCUCCCUCCUAAGGAGAAGACUGCGGGUUCGAGUCCCGUACGGAUCG [C24A A70U] as the variant, how does the yeast fitness read?
Answer: 0.596

Question: With GUUCCGUUGGCGUAAUGGUAACGAGUCUCUCUCCUAAGGAGAAGGCUGCGGGUUCGUGUCCCGUACGGAACG [C24A C30U A45G A57U] as the variant, how does the yeast fitness read?
Answer: 0.6

Question: Which yeast fitness does the source give for GUUCCGUUGGCGUAAUGGUAACGAGUCUCCUUCCUAAGGAGAAGACUGCGGGAUCGAGUCCCGUACGGAACG [C24A C31U U53A] here?
Answer: 0.786

Question: With GUUCCGUUGGCGUAAUGGUAACGAGUCUCCCUCCUAAGGAGCAGACUGCGGGUUCGAGUCCCGUACCGAUCG [C24A A42C G67C A70U] as the variant, how does the yeast fitness read?
Answer: ≤ 0.5

Question: With GUUCCGUUGGCGUAAUGGUAACGAGUCUCCCUCCUAAGGAGCAGACUGCGGGUUCGAGUCCCGUACGGAACG [C24A A42C] as the variant, how does the yeast fitness read?
Answer: 0.713

Question: Which yeast fitness does the source give for GUUCCGUUGGCGUAAUGGUAACGGGUCUCCCUCCUAAGGAGAGGACAGCGGGAUCGAGUCCCGUACGGAACG [C24G A43G U47A U53A] here?
Answer: ≤ 0.5

Question: Which yeast fitness does the source give for GUUCCGUUGGCGUAAUGGUAACGAGUCUCCCUCCUAAGGAGAAGACUGCGGGUUCGAGUCCCGUACGCAACG [C24A G68C] here?
Answer: 0.643

Question: With GUUCCGUUGGCGUAAUGGUAACGAGUCUCCCUCCUAAGGAGCAGACAGCGGGUUCGAGUCCCCUACGGCACG [C24A A42C U47A G63C A69C] as the variant, how does the yeast fitness read?
Answer: ≤ 0.5

Question: With GUUCCGUUGGCGUAAUGGUAACGAGUCUCCCUCCUAAGGAGAAGACUGCGGGUUCGUGUCCCGUACGGAACG [C24A A57U] as the variant, how does the yeast fitness read?
Answer: 0.681

Question: For GUUCCGUUGGCGUAAUGGUAACGGGUCUCCCUCCUUAGGAGUAGACUGGGGGAUCGAAUACCGUACGGAACG [C24G A36U A42U C49G U53A G58A C60A], which yeast fitness is on record?
Answer: ≤ 0.5

Question: For GUUCCGUUGGCGUAAUGGUAACGAGUCUCCCUCCUAAGGUGAAGACUGUGGGUUCGAGUCCAGUAAGGAACG [C24A A40U C49U C62A C66A], which yeast fitness is on record?
Answer: ≤ 0.5

Question: For GUUCCGUUGGCGUAAUGGUAACGGGUCUCCCUCCUAAGGAGCAGACUGCGGGUUAGAGACCCGUACGGAUCG [C24G A42C C55A U59A A70U], which yeast fitness is on record?
Answer: ≤ 0.5

Question: With GUUCCGUUGGCGUAAUGGUAACGAGGCUCGCUCCUAAGGAGAUGACUGCGGGUUCGAGUCCUGUACGGAACG [C24A U26G C30G A43U C62U] as the variant, how does the yeast fitness read?
Answer: 0.549

Question: For GUUCCGUUGGCGUAAUGGUAACGAGUCUCUCUACUAAGGACUAGACUGCGGGUUCGAGUCCCGUACGGAACG [C24A C30U C33A G41C A42U], which yeast fitness is on record?
Answer: ≤ 0.5

Question: Which yeast fitness does the source give for GUUCCGUUGGCGUAAUGGUAACGGGUCUCCCUCCUAAGGAGCAGACUGCGGGUUCGAGUUCCGAACGGAACG [C24G A42C C60U U64A] here?
Answer: 0.562

Question: With GUUCCGUUGGCGUAAUGGUAACGAGUAACCCUCCUAAGGAGAAGACUGCGGGUUCGAGUCCCGUACUGAACG [C24A C27A U28A G67U] as the variant, how does the yeast fitness read?
Answer: ≤ 0.5

Question: Which yeast fitness does the source give for GUUCCGUUGGCGUAAUGGUAACGAGGCUCCCUCCUAAGGAGAAGACUGCGGGUUCCAGUCCCGUACGGAACG [C24A U26G G56C] here?
Answer: ≤ 0.5

Question: For GUUCCGUUGGCGUAAUGGUAACGGGUCUCCCUCCUAAGGGGGAGACUGCGGGUUCGAGUCCCGUACGGAACG [C24G A40G A42G], which yeast fitness is on record?
Answer: 0.54

Question: With GUUCCGUUGGCGUAAUGGUAACGGGUCUCCCUCCUGAGGAGAAGACUGCGGGUUCGGGUCCCGUACGGAACG [C24G A36G A57G] as the variant, how does the yeast fitness read?
Answer: 0.533

Question: With GUUCCGUUGGCGUAAUGGUAACGGGUCUCCCUCCUUAGGAGAAGACUGCGGGUUCGAGUCCCGUGCGGAACG [C24G A36U A65G] as the variant, how does the yeast fitness read?
Answer: ≤ 0.5

Question: With GUUCCGUUGGCGUAAUGGUAACGAGUCUGCCUCCUAAGGAGAAGGCUGCGGGUUCGAGUCCCGUACGGAACG [C24A C29G A45G] as the variant, how does the yeast fitness read?
Answer: ≤ 0.5

Question: With GUUCCGUUGGCGUAAUGGUAACGAGUCUCCCUCCUAAGGAGAAGACUGCGGGUUCGAGUCCCGCACGGAACG [C24A U64C] as the variant, how does the yeast fitness read?
Answer: 0.706

Question: For GUUCCGUUGGCGUAAUGGUAACGAGUCUCCCUCCUAAGGAGAAGACUACGGGGUCGAGUCCCCUACGGAACG [C24A G48A U53G G63C], which yeast fitness is on record?
Answer: ≤ 0.5

Question: Which yeast fitness does the source give for GUUCCGUUGGCGUAAUGGUAACGAGUCUCCCUCCUAAGGAGAAGACUGUGGGUUUGAGUCCCGUACGGAACG [C24A C49U C55U] here?
Answer: ≤ 0.5

Question: With GUUCCGUUGGCGUAAUGGUAACGAGUCUCCCUUCUAAGGAGAAGACUGCGGGUUCGAGUCCUGUACGGAACG [C24A C33U C62U] as the variant, how does the yeast fitness read?
Answer: ≤ 0.5

Question: With GUUCCGUUGGCGUAAUGGUAACGAGUCUCCCUCCUAAGGAGGAGACUGCGGGUUCGAGUCCCAAACGGAACG [C24A A42G G63A U64A] as the variant, how does the yeast fitness read?
Answer: ≤ 0.5

Question: With GUUCCGUUGGCGUAAUGGUAACGAGUCUUUCUCCUAAGGAGAAGACUGCGGGUUCGAGUCCCGUACGGAACG [C24A C29U C30U] as the variant, how does the yeast fitness read?
Answer: ≤ 0.5

Question: For GUUCCGUUGGCGUAAUGGUAACGAGGCUCCCUCCUAAGGAGACGACUGCGGGUUCGAGUCCCGUACGCAACG [C24A U26G A43C G68C], which yeast fitness is on record?
Answer: ≤ 0.5

Question: With GUUCCGUUGGCGUAAUGGUAACGAGUCUACCUCCUAAGGAGAAAAGUGCAGGUUCGAGUCCCGUUCGGAACG [C24A C29A G44A C46G G50A A65U] as the variant, how does the yeast fitness read?
Answer: 0.556

Question: With GUUCCGUUGGCGUAAUGGUAACGAGUCUCCCUCCUAAGGAGGAGACUGCGGGUUCGAGUCCCAUACGGAACG [C24A A42G G63A] as the variant, how does the yeast fitness read?
Answer: ≤ 0.5

Question: Which yeast fitness does the source give for GUUCCGUUGGCGUAAUGGUAACGAGUCUCCCUCCUAAGGAGCAGACUGCGGGUUCGAGUCCCGCACGGAACG [C24A A42C U64C] here?
Answer: ≤ 0.5
